# Variants at the floor of the assay were thinned out.
# B1: tRNA (parent)
# chain: GUUCCGUUGGCGUAAUGGUAACGCGUCUCCCUCCUAAGGAGAAGACUGCGGGUUCGAGUCCCGUACGGAACG
# Variants of: B1
# Experiment: yeast fitness relative to wild type (ratio to wild type); higher = fitter; tRNA-Arg(CCU), competitive growth, 37 C, YPD
# Method in brief: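 Start and end populations of a pooled competition were compared by 100-nucleotide paired-end sequencing of gene amplicons. The Saccharomyces cerevisiae strains carried tRNA-Arg(CCU) gene variants at the native genomic locus, synthesised with a 3% per-site mutation rate at 69 sites, and competed in YPD at 37°C for 24 hours in six parallel replicates. Darwinian fitness relative to wild type was based on the change in genotype frequencies. Genotypes required ≥ 100 starting reads, and estimates < 0.5 were set to 0.5.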
row,Variant,yeast fitness
1,G12A U28G C30U A36C,≤ 0.5
2,G12C G23C,0.588
3,G12C G39A G68C,≤ 0.5
4,G12A U28C A37C A43C C49G,0.548
5,G12C C27U C33A A45C U54A,≤ 0.5
6,G12C G25A U54C,0.635
7,G12C G41C,0.748
8,G12A G23C C49A A57C,≤ 0.5
9,G12A G51A A65G,≤ 0.5
10,G12C G25A G41C,0.591
11,G12A U16A C27G,≤ 0.5
12,G12C G51A U59A C62G,≤ 0.5
13,G12C G18C C55U C60G,≤ 0.5
14,G12C C30G C62A,≤ 0.5
15,G12C A37C,0.648
16,G12C C27G C30A,≤ 0.5
17,G12A G39C G67A,≤ 0.5
18,G12A U32G C33U A45U C55U,≤ 0.5
19,G12A G68A,0.771
20,G12A U13G G23C C24G C29G A36C,≤ 0.5
21,G12A U32C,0.914
22,G12C G17A A20U C34A G41C,≤ 0.5
23,G12A U13A G41C A45C,0.546
24,G12C G39A,0.75

row,Variant,yeast fitness
1,G12A G63A G67A,≤ 0.5
2,G12A U16C,0.981
3,G12A U16G,0.815
4,G12A U26C U47C A57C,≤ 0.5
5,G12C A15G A37U A40G U54C C66G,0.538
6,G12A G41A,0.889
7,G12A G41C,0.864
8,G12C C27U C33A A45C U54A C62U,≤ 0.5
9,G12A G48A C66U G67A,≤ 0.5
10,G12A U28G C30U C61A A69U,0.679
11,G12A G38A C60G,≤ 0.5
12,G12C A42U C46U C55G,≤ 0.5
13,G12A U47C,0.905
14,G12C A15G C34A G63C A70C,0.641
15,G12C G18C G58C,≤ 0.5
16,G12C G39C A43G,≤ 0.5
17,G12C G39C G50C C61G,≤ 0.5
18,G12C C30U U59A,≤ 0.5
19,G12A G25A A65G,0.682
20,G12A G25A A65U,0.756
21,G12C G17A C46G C49U,≤ 0.5
22,G12C A57G,0.974
23,G12C A57U,0.663
24,G12C A14U A20U G23A G44A A57G A70U,0.575

row,Variant,yeast fitness
1,G12C G17A C49A G56A,≤ 0.5
2,G12C U16A C27G A36G C46U C61U C62A G68A,≤ 0.5
3,G12A U28G A36G,≤ 0.5
4,G12C A21G U26C C31U,≤ 0.5
5,G12C C30G A42U,≤ 0.5
6,G12C C29G U53A,0.609
7,G12A U13C A15G U64C,0.738
8,G12A G44U G68C,≤ 0.5
9,G12C C30U C31U,0.611
10,G12C C27G U32C A37G,≤ 0.5
11,G12A G25A G48A,0.66
12,G12C C24G U53C C60G,≤ 0.5
13,G12C C34A A70U,≤ 0.5
14,G12C U13A G18C U32A G52A,≤ 0.5
15,G12A G50C C66U,≤ 0.5
16,G12A G23C C61G,≤ 0.5
17,G12C C24A,0.685
18,G12C U19A A42C G50C G56C,≤ 0.5
19,G12C C33G C34U A36C A43G G52A G58C U64G A65G,≤ 0.5
20,G12A U26C C62U,0.579
21,G12A U13C A42U,0.561
22,G12A G44A G67C,0.62
23,G12C A15C A20U G38C G50C,≤ 0.5
24,G12C A15C U19A C34U C49A,≤ 0.5

row,Variant,yeast fitness
1,G12C C33U G50C A70U,0.509
2,G12A U13C A15U,0.507
3,G12C A14G C33G G44C,≤ 0.5
4,G12C A20U C30U G38A C55U C66U,≤ 0.5
5,G12A G23C G56C C61G,≤ 0.5
6,G12C C22G G23A A37C A43C,0.534
7,G12A U26C,0.878
8,G12A U26A,0.941
9,G12C G38C,0.54
10,G12A U35A G58A C66G G68A,≤ 0.5
11,G12C A40C C46U C49A U64A,≤ 0.5
12,G12C G48C G52C,≤ 0.5
13,G12A U26C G58A,0.675
14,G12C A21U A42U,0.611
15,G12C C27U C33G G38C,≤ 0.5
16,G12C U16A C49G,0.593
17,G12C C22G G23A A37C A43C A65U,≤ 0.5
18,G12C C62G A65C,≤ 0.5
19,G12A G38C C46G C49G G51C C61U,≤ 0.5
20,G12C C30G A45U C46A,0.608
21,G12C G17A C46G,0.584
22,G12A U19C C34G,0.544
23,G12A U35A G51C,≤ 0.5
24,G12A G23C C24A G25A,≤ 0.5

row,Variant,yeast fitness
1,G12C A40U C49G G50A,≤ 0.5
2,G12A U19C C31G,≤ 0.5
3,G12A U53G G58C C61A,≤ 0.5
4,G12A G23C C55G A69C,0.561
5,G12C A15C U19A C34U C49G A69U,≤ 0.5
6,G12C U13C A20C C24G G39C U64A,≤ 0.5
7,G12A U13A A14G A21G C33U C62G,≤ 0.5
8,G12C A14U C27G A45U C46G G56A,≤ 0.5
9,G12C A37G U54A A65C,≤ 0.5
10,G12C G25A A45C,0.543
11,G12C C30U G56A,0.54
12,G12C G67U,0.767
13,G12C A36C A40U C66U A69U,≤ 0.5
14,G12C A20C A36G,0.581
15,G12C C33G C34U A36C A43G G52C C60U,0.608
16,G12C A14C A15G A37C,0.606
17,G12A U53A,0.62
18,G12C A40G G50C C62U,0.756
19,G12A U13C G44C,0.554
20,G12A G56C,0.764
21,G12C U16A C24G G48C,≤ 0.5
22,G12A U19C A42U G48C C55U,0.593
23,G12C C33G G44C,0.572
24,G12C C22G G23A A37C A43C G68A,≤ 0.5

row,Variant,yeast fitness
1,G12C C33A G51C C62G,≤ 0.5
2,G12A U13C C22A U26C U47A U54G,≤ 0.5
3,G12C U13A A36U,0.626
4,G12C C33G A36G G44C,≤ 0.5
5,G12C A20U C24U G51A G68C,≤ 0.5
6,G12C A20C C24A A36C G48C,≤ 0.5
7,G12A U28C C31U G52A G56C,≤ 0.5
8,G12C A20U G25A,≤ 0.5
9,G12C U13C A20C C29G,≤ 0.5
10,G12C C66G,0.657
11,G12C C66U,0.743
12,G12C C62U,0.776
13,G12C G18C C27A G38C C49G,≤ 0.5
14,G12C A43U U54C,≤ 0.5
15,G12A U13G A69C,0.598
16,G12C A15G G44C A57U,0.69
17,G12C G39A A70G,0.537
18,G12C G39A A42C,≤ 0.5
19,G12C A20C C34G U54G,≤ 0.5
20,G12A U64A,0.849
21,G12C U16A C60G C61U G63A G68A,≤ 0.5
22,G12C A20U G25A A36G,≤ 0.5
23,G12C G52C C66U,≤ 0.5
24,G12A G25A,0.819

row,Variant,yeast fitness
1,G12C A14G C27U C33A A45C U54A,≤ 0.5
2,G12C A65U G68U,0.653
3,G12C A20U A45U G50A G51A,≤ 0.5
4,G12C A15C U19A C34U C49A G67A,0.547
5,G12C A21G G58C,0.892
6,G12C G25A U35C,0.552
7,G12C A21C,0.638
8,G12C A14U A20U G23A G68A,≤ 0.5
9,G12C A15C,0.67
10,G12A U19G U35C A40U G52C U64C,≤ 0.5
11,G12C C66G A69U,≤ 0.5
12,G12C C62U A70U,0.606
13,G12A U19C A21U A69C,0.653
14,G12C A70C,0.833
15,G12C A70G,0.845
16,G12C U13C C27U C62G,≤ 0.5
17,G12C G25C,0.762
18,G12C C24U C55U,0.564
19,G12C U16A G23C C29A A45C G68A,0.748
20,G12C A14G G25A G41C C61U A70G,≤ 0.5
21,G12C C61G,0.635
22,G12C C61U,0.746
23,G12C A69U,0.935
